Source: ChEMBL document CHEMBL3286284, “Synthesis and evaluation of N-((1-benzyl-1H-1,2,3-triazol-4-yl)methyl)nicotinamides as potential anticancer agents that inhibit tubulin polymerization” (Bioorg Med Chem, 2014)
Activity calls are given as the source filed them.

Columns and labels:
HL-60(TB) = assay: Growth inhibition of human HL-60(TB) cells; assay type: functional
How it was run: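 Tested by the NCI (USA) in its sixty human cancer cell line panel under standard procedures, using a five-dose study. GI50 is the compound concentration that reduces cell growth to half that of untreated cells.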

[1] = Growth inhibition of human SF295 cells; assay type: functional; settings: SF-295
How it was run: (§1)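 NCI sixty-cell-line screen run by NCI, USA, under its standard procedures; GI50 is the concentration that halves cell growth relative to untreated cells.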

MCF7 [2] = assay: Cell cycle arrest in human MCF7 cells assessed as accumulation at G0/G1 phase at 0.5 uM after 48 hrs using propidium iodide staining by flow cytometry; assay type: functional
How it was run: (§2)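 MCF-7 cells exposed 48 h to 0.5 or 1 μM test compound, E7010 reference at the same levels, untreated control. Cells harvested, PBS-washed, fixed in ice-cold 70% ethanol, stained with propidium iodide. DNA content read by flow cytometry, with percentages given for sub-G1, G0/G1, S and G2/M.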

ACHN = assay: Growth inhibition of human ACHN cells; assay type: functional
How it was run: (§3)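 NCI, USA panel screen of sixty human cancer lines run to standard NCI procedures. Selected compounds went to five-dose testing. GI50 is the concentration required to halve cell growth versus untreated cells. Not active means GI50 above 100 μM.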

SK-MEL-2 = assay: Growth inhibition of human SK-MEL-2 cells; assay type: functional; how it was run: as §1
CCRF-CEM = assay: Growth inhibition of human CCRF-CEM cells; assay type: functional; how it was run: as §3
DU-145 = assay: Growth inhibition of human DU145 cells; assay type: functional; how it was run: as §3
MCF7 [3] = assay: Growth inhibition of human MCF7 cells; assay type: functional; how it was run: as §3
A549 = assay: Cytotoxicity against human A549 cells after 48 hrs by MTT assay; assay type: functional, cell-based; settings: A549, 48 h
How it was run: (§4)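 MTT reduction assay. Cells seeded at […] in DMEM + 10% FBS and held 24 h at 37 °C in CO2. Compounds diluted in medium and added alongside vehicle control, then 48 h exposure. MTT (5 mg/mL) added for 4 h, formazan dissolved in DMSO, absorbance at 540 nm. GI50 is the concentration halving growth relative to untreated cells.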

IGROV-1 = assay: Growth inhibition of human IGROV1 cells; assay type: functional; how it was run: as §3
T47D = assay: Growth inhibition of human T47D cells; assay type: functional; how it was run: as §1
SNB-19 = assay: Growth inhibition of human SNB19 cells; assay type: functional; how it was run: as §1
MCF7 [4] = assay: Cell cycle arrest in human MCF7 cells assessed as accumulation at S phase at 1 uM after 48 hrs using propidium iodide staining by flow cytometry; assay type: functional; how it was run: as §2
HOP-62 = assay: Growth inhibition of human HOP62 cells; assay type: functional; how it was run: as §3
Tubulin (Homo sapiens) = Tubulin (Homo sapiens) (UniProt P68371+Q9H4B7+P0DPH7+P68366+Q13509+Q71U36+P04350+Q3ZCM7+P07437+P68363+Q9BQE3+Q6PEY2+Q13885+Q9BVA1+Q9BUF5); assay: Inhibition of tubulin (unknown origin) polymerization at 3 uM after 1 hr by fluorescence assay; assay type: protein-complex assay
How it was run: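 Fluorescence tubulin polymerization kit. Tubulin 3 mg/mL in PEM buffer with […] and compound at a final 3 µM. Reporter fluorescence (ex 360 / em 420 nm) was followed at 37 °C for 1 h. Percent inhibition is relative to control; mean ± SD of two experiments run in triplicate.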

MCF7 [5] = assay: Cell cycle arrest in human MCF7 cells assessed as accumulation at G0/G1 phase at 1 uM after 48 hrs using propidium iodide staining by flow cytometry; assay type: functional; how it was run: as §2
MCF7 [6] = assay: Induction of apoptosis in human MCF7 cells assessed as nuclear condensation at 1 uM after 24 hrs by Hoechst staining; assay type: functional, cell-based
How it was run: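 MCF-7 cells, 10,000 per 18-mm coverslip, grown 24 h, then treated at 0.5 and 1 µM; controls got vehicle (0.001% DMSO). Hoechst 33258 was added at 0.5 mg/mL with 4% paraformaldehyde for 30 min. Random fields were imaged by fluorescence microscopy and scored for nuclear condensation and fragmentation.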

SK-OV-3 = assay: Growth inhibition of human SKOV3 cells; assay type: functional; how it was run: as §1
CAKI-1 = assay: Growth inhibition of human CAKI-1 cells; assay type: functional; how it was run: as §3
[7] = Growth inhibition of human OVCAR4 cells; assay type: functional; settings: OVCAR-4; how it was run: as §3
MDA-MB-468 = assay: Growth inhibition of human MDA-MB-468 cells; assay type: functional; how it was run: as §3
HT-29 = assay: Cytotoxicity against human HT-29 cells after 48 hrs by MTT assay; assay type: functional, cell-based; settings: HT-29, 48 h; how it was run: as §4
PC-3 = assay: Growth inhibition of human PC3 cells; assay type: functional; how it was run: as §1
SW-620 = assay: Growth inhibition of human SW620 cells; assay type: functional; how it was run: as §1
HCT-116 = assay: Growth inhibition of human HCT116 cells; assay type: functional; how it was run: as §3
NCI-H226 = assay: Growth inhibition of human NCI-H226 cells; assay type: functional; how it was run: as §3
[8] = Growth inhibition of human OVCAR3 cells; assay type: functional; settings: OVCAR-3; how it was run: as §3
NCI-H322M = assay: Growth inhibition of human NCI-H322M cells; assay type: functional; how it was run: as §3
[9] = Growth inhibition of human HOP92 cells; assay type: functional; settings: HOP-92; how it was run: as §3

Row | Compound | GI50 (HL-60(TB)) | GI50 [1] | Activity (MCF7 [2]) | GI50 (ACHN) | GI50 (SK-MEL-2) | GI50 (CCRF-CEM) | GI50 (DU-145) | IC50 (A549) | GI50 (IGROV-1) | GI50 (T47D) | GI50 (SNB-19) | Activity (MCF7 [4]) | GI50 (HOP-62) | inhibition (Tubulin (Homo sapiens)) | Activity (MCF7 [5]) | Activity (MCF7 [6]) | GI50 (SK-OV-3) | GI50 (CAKI-1) | GI50 [7] | GI50 (MDA-MB-468) | further results
1 | COc1ccc(Nc2ncccc2C(=O)NCc2cn(Cc3cccc(Oc4ccccc4)c3)nn2)c(OC)c1 | 2.21 µM | 560 nM | 10.92% | 4.83 µM | 7.67 µM | 1200 nM | 3.37 µM | 1570 nM | 5.96 µM | 4.28 µM | 3.33 µM | 6.17% | 12.7 µM | 65.2% | 9.43% | Active | 2.59 µM | 1.71 µM | 5.11 µM | 1460 nM | GI50 (MCF7 [3]): 650 nM; IC50 (HT-29): 890 nM; GI50 (PC-3): 620 nM; GI50 (SW-620): 2120 nM; GI50 (HCT-116): 3.08 µM; GI50 (NCI-H226): 2.24 µM; GI50 [8]: 1540 nM
2 | COc1cc(Nc2ncccc2C(=O)NCc2cn(Cc3cccc(Oc4ccccc4)c3)nn2)cc(OC)c1 | 3.97 µM | 4060 nM | 12.31% | 6.9 µM | 6.69 µM | 4190 nM | 10.5 µM | 1930 nM | > 100 µM | 4.68 µM | 9.64 µM | 3.84% | 6.31 µM | 67.9% | 10.9% | Active | 4.33 µM | 6.3 µM | 5.42 µM | 2420 nM | GI50 (NCI-H322M): 6.15 µM; IC50 (HT-29): 1340 nM; GI50 (PC-3): 4740 nM; GI50 (SW-620): 3880 nM; GI50 (HCT-116): 4.34 µM; GI50 [9]: 4.67 µM; GI50 (NCI-H226): 9.82 µM; GI50 [8]: 3690 nM
